From ChEMBL document CHEMBL1121478, “Potential prophylactic antitumor activity of retinylidene 1,3-diketones” (1980)
Active and inactive are the calls of the source. The calls are words filed in the database; no cut-off is given here.

Legend:
Cricetinae gen. sp. [1] = assay: Compound is evaluated for its intrinsic ability to control epithelial cell differentiation by retinoids in hamster tracheal organ culture; format: functional, Trachea
In short: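 Hamster trachea organ cultures (procedure from earlier reports). Retinoids tested at 10^-8, 10^-9 and 10^-10 M. Potency given as ED50.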

Cricetinae gen. sp. [2] = assay: Compound is evaluated for its intrinsic ability to control epithelial cell differentiation by retinoids in hamster tracheal organ culture at 10e-8 M; IA = inactive(9/12) 9 were inactive out of 12; format: functional, organism-based; details: Trachea
Cricetinae gen. sp. [3] = assay: Compound is evaluated for its intrinsic ability to control epithelial cell differentiation by retinoids in hamster tracheal organ culture at 10e-9 M; IA = inactive(3/4) 3 were inactive out of 4; format: functional, organism-based; details: Trachea
Cricetinae gen. sp. [4] = assay: Compound is evaluated for its intrinsic ability to control epithelial cell differentiation by retinoids in hamster tracheal organ culture at 10e-9 M; IA = inactive(12/16) 12 were inactive out of 16; format: functional, organism-based; details: Trachea
Cricetinae gen. sp. [5] = assay: Compound is evaluated for its intrinsic ability to control epithelial cell differentiation by retinoids in hamster tracheal organ culture at 10e -10M; IA = inactive(9/12) 9 were inactive out of 12; format: functional, organism-based; details: Trachea
Cricetinae gen. sp. [6] = assay: Compound is evaluated for its intrinsic ability to control epithelial cell differentiation by retinoids in hamster tracheal organ culture at 10e -9M; IA =inactive(8/15) 8 were inactive out of 15; format: functional, organism-based; details: Trachea
Cricetinae gen. sp. [7] = assay: Compound is evaluated for its intrinsic ability to control epithelial cell differentiation by retinoids in hamster tracheal organ culture at 10e -8M; IA = inactive( 6 cultures were inactive out of 7); format: functional, organism-based; details: Trachea
Cricetinae gen. sp. [8] = assay: Compound is evaluated for its intrinsic ability to control epithelial cell differentiation by retinoids in hamster tracheal organ culture at 10e -8M; IA = inactive(16/17) 16 cultures were inactive out of 17; format: functional, organism-based; details: Trachea
Cricetinae gen. sp. [9] = assay: Compound is evaluated for its intrinsic ability to control epithelial cell differentiation by retinoids in hamster tracheal organ culture at 10e-9 M; IA = inactive(14/16) 14 were inactive out of 16; format: functional, organism-based; details: Trachea
Cricetinae gen. sp. [10] = assay: Compound is evaluated for its intrinsic ability to control epithelial cell differentiation by retinoids in hamster tracheal organ culture at 10e-8 M; act = active(4 cultures were active out of 5); format: functional, organism-based; details: Trachea
Cricetinae gen. sp. [11] = assay: Compound is evaluated for its intrinsic ability to control epithelial cell differentiation by retinoids in hamster tracheal organ culture at 10e -9M; IA = inactive(7 cultures were inactive out of 7); format: functional, organism-based; details: Trachea

CC1=C(/C=C/C(C)=C/C=C/C(C)=C/C=C2C(=O)CCCC2=O)C(C)(C)CCC1
TOC ED50 (Cricetinae gen. sp. [1]): 0.11 nM

CC1=C(/C=C/C(C)=C/C=C/C(C)=C/C=C2C(=O)CC(C(C)C)CC2=O)C(C)(C)CCC1 (configuration not stated)
TOC ED50 (Cricetinae gen. sp. [1]): 0.21 nM

CC1=C(/C=C/C(C)=C/C=C/C(C)=C/C=C2C(=O)CC(c3ccccc3)CC2=O)C(C)(C)CCC1 (configuration not stated)
TOC ED50 (Cricetinae gen. sp. [1]): 0.1 nM

CC1=C(/C=C/C(C)=C/C=C/C(C)=C/C=C2C(=O)CCCCCC2=O)C(C)(C)CCC1
TOC ED50 (Cricetinae gen. sp. [1]): 0.22 nM

CC1=C(/C=C/C(C)=C/C=C/C(C)=C/C=C2C(=O)c3ccccc3C2=O)C(C)(C)CCC1
TOC ED50 (Cricetinae gen. sp. [2]): inactive

CC1=C(/C=C/C(C)=C/C=C/C(C)=C/C=C2C(=O)C=CC2=O)C(C)(C)CCC1
TOC ED50 (Cricetinae gen. sp. [3]): inactive

CC1=C(/C=C/C(C)=C/C=C/C(C)=C/C=C2C(=O)CCCCCCCCCCCC2=O)C(C)(C)CCC1
TOC ED50 (Cricetinae gen. sp. [4]): inactive

CC1=C(/C=C/C(C)=C/C=C/C(C)=C/C=C2C(=O)C(C(C)(C)C)CC(C(C)(C)C)C2=O)C(C)(C)CCC1 (configuration not stated)
TOC ED50 (Cricetinae gen. sp. [5]): inactive
TOC ED50 (Cricetinae gen. sp. [6]): inactive

CC1=C(/C=C/C(C)=C/C=C/C(C)=C/C=C2C(=O)CCCCCCC2=O)C(C)(C)CCC1
TOC ED50 (Cricetinae gen. sp. [1]): 0.24 nM

CC(=O)C(=C/C=C(C)/C=C/C=C(C)/C=C/C1=C(C)CCCC1(C)C)C(C)=O
TOC ED50 (Cricetinae gen. sp. [1]): 1.8 nM

CC1=C(/C=C/C(C)=C/C=C/C(C)=C/C=C2C(=O)CCCCC2=O)C(C)(C)CCC1
TOC ED50 (Cricetinae gen. sp. [1]): 0.38 nM

CC1=C(/C=C/C(C)=C/C=C/C(C)=C/C=C2C(=O)CC(c3ccc(C(F)(F)F)cc3)CC2=O)C(C)(C)CCC1 (configuration not stated)
TOC ED50 (Cricetinae gen. sp. [1]): 0.1 nM

CCC1CC(=O)C(=C/C=C(C)/C=C/C=C(C)/C=C/C2=C(C)CCCC2(C)C)C(=O)C1 (configuration not stated)
TOC ED50 (Cricetinae gen. sp. [1]): 0.36 nM

CCCC(=O)C(=C/C=C(C)/C=C/C=C(C)/C=C/C1=C(C)CCCC1(C)C)C(=O)CCC
TOC ED50 (Cricetinae gen. sp. [7]): inactive

CC1=C(/C=C/C(C)=C/C=C/C(C)=C/C=C2C(=O)CCC2=O)C(C)(C)CCC1
TOC ED50 (Cricetinae gen. sp. [8]): inactive

2-[3,7-Dimethyl-9-(2,6,6-trimethyl-cyclohex-1-enyl)-nona-2,4,6,8-tetraenylidene]-[3]ferrocenophane-1,3-dione
TOC ED50 (Cricetinae gen. sp. [9]): inactive

COc1ccc(C2CC(=O)C(=C/C=C(C)/C=C/C=C(C)/C=C/C3=C(C)CCCC3(C)C)C(=O)C2)cc1 (configuration not stated)
TOC ED50 (Cricetinae gen. sp. [1]): 0.18 nM

CC1=C(/C=C/C(C)=C/C=C/C(C)=C/C=C2C(=O)CC(C)CC2=O)C(C)(C)CCC1 (configuration not stated)
TOC ED50 (Cricetinae gen. sp. [1]): 0.8 nM

CCC(=O)C(=C/C=C(C)/C=C/C=C(C)/C=C/C1=C(C)CCCC1(C)C)C(=O)CC
TOC ED50 (Cricetinae gen. sp. [10]): Active
TOC ED50 (Cricetinae gen. sp. [11]): inactive

CC1=C(/C=C/C(C)=C/C=C/C(C)=C/C=C2C(=O)CC(C)(C)CC2=O)C(C)(C)CCC1
TOC ED50 (Cricetinae gen. sp. [1]): 0.24 nM
